Measurements taken from article PMC10981011 (Synthetic and Systems Biotechnology, 2024).

How the values were obtained:
[1] = tested on: Mak1 (microbiome-derived acarbose kinase 1); test: In vitro reaction of Mak1; type: in vitro ADME, human microbiome; details: 10 μM Mak1, 0.5 mM substrate, 2 mM ATP, 30 °C, 2 h
Outline: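 Mak1 expressed in E. coli Origami B (DE3) (1 mM IPTG, 16 °C, 18 h) and purified on Ni-NTA. Reactions used 100 mM Tris-HCl pH 7.0, 10 mM MgCl₂, 2 mM ATP, 10 μM Mak1 and 0.5 mM test compound. They ran at 30 °C for 2 h and were stopped with 2 volumes methanol. Control used heat-inactivated Mak1 (95 °C, 30 min). Phosphorylated product detected by LC-MS on an SB-Aq column.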

[2] = tested on: Apg (acarbose-preferred glucosidase); test: In vitro reaction of Apg; type: in vitro ADME, Klebsiella grimontii TD1; details: 10 μM Apg, 1 mM substrate, 37 °C, 2 h

## C[C@H]1O[C@H](O[C@H]2[C@H](O)[C@@H](O)[C@@H](O[C@H]3[C@H](O)[C@@H](O)C(O)O[C@@H]3CO)O[C@@H]2CO)[C@H](O)[C@@H](O)[C@@H]1N[C@H]1C=C(CO)[C@@H](O)[C@H](O)[C@H]1O (some centres unmarked) [Acarbose]
[1]
  Phosphorylation by Mak1 (detection of phosphorylated product): catalyzed the conversion of acarbose to O-7-phosphoryl-acarbose
[2]
  Hydrolysis by Apg: completely converted
